The values that follow come from ChEMBL document CHEMBL1671691 (Antimicrob Agents Chemother, 2010).

The subject of test [1] is Influenza B virus. The experiment in a line: Antiviral activity against oseltamivir-susceptible zanamivir-, adamantane-resistant Influenza B virus B/Memphis/20/1996 harboring neuraminidase R152K mutant infected in MDCK cells assessed as inhibition of viral replication after 3 days by microscopic analysis using crystal violet stain. It counts as functional, cell-based, B/Memphis/20/96.

The test system of test [2] is Influenza A virus. As to the kind of experiment: Antiviral activity against oseltamivir-susceptible zanamivir-, adamantane-resistant Influenza A virus (A/Texas/12/2007 (clone)(H3N2)) harboring neuraminidase E119I mutant and harboring M2 S31N mutant infected in MDCK cells assessed as inhibition of viral replication after 3 days by microscopic analysis using crystal violet stain. It counts as functional, organism-based, Influenza A virus (A/Texas/12/2007(H3N2)).

In test [3] the test system is Influenza A virus. As to the kind of experiment: Antiviral activity against adamantane-resistant zanamivir-,oseltamivir-susceptible Influenza A virus (A/Washington/01/2007(H3N2)) harboring M2 S31N mutant infected in MDCK cells assessed as inhibition of viral replication after 3 days by microscopic analysis using crystal violet stain. It is filed as functional, organism-based. Put shortly: (§1)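 Confluent MDCK-ATCC monolayers infected with virus diluted to give 15–45 plaques/well. Adsorption 1 h at 37°C without drug, then washed. Overlaid with 0.8% agarose in MEM containing drug plus TPCK-trypsin: 3 μg/ml for seasonal viruses, 2 μg/ml for 2009 A(H1N1). Incubated 3 days at 37°C, 5% CO2. Ethanol-fixed, crystal violet-stained, plaques counted. EC50 by curve fit; duplicates on three occasions, mean ± SD.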

Test [4] concerns Influenza A virus. As to the kind of experiment: Antiviral activity against adamantane-, zanamivir-susceptible oseltamivir-resistant Influenza A virus (A/Georgia/20/2006(H1N1)) harboring neuraminidase H274Y mutant infected in MDCK cells assessed as inhibition of viral replication after 3 days by microscopic analysis using crystal violet stain. It counts as functional, organism-based. The essentials:
as §1

Test [5] deals with Influenza A virus. The experiment in a line: Antiviral activity against adamantane-resistant zanamivir-,oseltamivir-susceptible Influenza A virus (A/Florida/01/2009(H3N2)) harboring M2 S31N mutant infected in MDCK cells assessed as inhibition of viral replication after 3 days by microscopic analysis using crystal violet stain. It counts as functional, organism-based. Put shortly: as §1

Test [6] concerns Influenza B virus. The experiment in a line: microbe, parasite or virus in culture. As to conditions: B/Memphis/20/96, MDCK, 72 h.

With `NC(=O)c1ncn([C@@H]2O[C@H](CO)[C@@H](O)[C@H]2O)n1` [RIBAVIRIN], the EC50 came out at 25 µM in the test with Influenza B virus [1]; 46.7 µM in the test with Influenza A virus [2]; 35.6 µM with Influenza A virus [3]; 19.7 µM with Influenza A virus [4]; 20.9 µM in the test with Influenza A virus [5]; 13.9 µM with Influenza B virus [6].
